The values that follow come from ChEMBL document CHEMBL3392958, “Evaluation of two novel antioxidants with differential effects on curcumin-induced apoptosis in C2 skeletal myoblasts; involvement of JNKs” (Bioorg Med Chem, 2015).

The source made the active and inactive calls. The calls are words filed in the database; no cut-off is given here.

Data set [1] can be described thus: Antioxidant activity assessed as DPPH free radical scavenging activity after 30 mins by spectrophotometry. The data set is classed as physicochemical. Summed up: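 DPPH radical (final 400 µM, in ethanol) mixed with test compound at 25–400 µM at room temperature; absorbance at 517 nm recorded at intervals over 90 min; % reducing capacity taken at 30 min, IC50 from this; means ± sem of at least two independent experiments.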
For orientation: DPPH is a stable violet radical that fades when it is reduced.

Data set [2] concerns C2. Nature of the data set: Inhibition of curcumin-induced apoptosis in mouse C2 cells assessed as reduction in PARP cleavage at 2.5 uM pre-incubated for 30 mins before curcumin exposure for 4 hrs by SDS-PAGE and immunoblotting method. The data set is classed as functional, cell-based. Summed up: (§1)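 C2 cells pre-incubated 30 min with compound, then 50 µM curcumin for 4 h; buffer G lysates (30 µg) immunoblotted with antibody detecting full-length PARP and the 89 kDa fragment, actin loading control; densitometry, means ± sem of ≥3 experiments, one-way ANOVA with Bonferroni.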

Data set [3] can be described thus: Effect on PARP protein level in mouse C2 cells at 2.5 uM incubated for 30 mins by SDS-PAGE and immunoblotting method. It is filed as cell-based. Particulars: c2, 0.5 h. In general terms: A western blot detects proteins with antibodies after separation by electrophoresis.
Data set [4] in a line: Cytoprotective activity against H2O2-induced cytotoxicity in mouse C2 cells assessed as cell viability at 50 uM after 24 hrs by MTT assay (reference value: 83.1 +/- 3.5%). The following applies: C2, 24 h, read-out: Activity. The data set is classed as functional. (In general: Formazan colour is commonly taken as a measure of viable cells.)
Data set [5] concerns C2. Nature of the data set: Inhibition of H2O2-induced ERK phosphorylation in mouse C2 cells at 15 uM pre-incubated for 30 mins before H2O2 exposure for 15 mins by SDS-PAGE and immunoblotting method. The data set is classed as cell-based. Summed up: (§2)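 C2 myoblasts pre-incubated 30 min with compound, then 1 mM H2O2 for 15 min. Lysates in buffer G (30 µg) run on SDS–PAGE and immunoblotted for phospho-ERKs or phospho-JNKs, actin as loading control; ECL, densitometry; means ± sem, ≥3 experiments; one-way ANOVA with Bonferroni post-test.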

Data set [6] is described as follows: Cytoprotective activity against H2O2-induced cytotoxicity in mouse C2 cells assessed as cell viability at 30 uM after 24 hrs by MTT assay (reference value: 83.1 +/- 3.5%). The data set is classed as functional. Particulars: C2, 24 h, read-out: Activity.
Data set [7] relates to C2. Briefly: Inhibition of H2O2-induced JNK phosphorylation in mouse C2 cells at 15 uM pre-incubated for 30 mins before H2O2 exposure for 15 mins by SDS-PAGE and immunoblotting method. It is filed as cell-based. The method in brief:
as §2

A short description of data set [8]: Cytoprotective activity against H2O2-induced cytotoxicity in mouse C2 cells assessed as cell viability at 15 uM after 24 hrs by MTT assay (reference value: 83.1 +/- 3.5%). The following applies: C2, 24 h, read-out: Activity. The data set is classed as functional.
A short description of data set [9]: Cytotoxic activity against mouse C2 cells assessed as cell viability at 50 uM after 24 hrs by MTT assay (reference value: 100%). It is filed as cell-based. The following applies: read-out: Activity. The method in brief:
(§3)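 Serum-deprived C2 myoblasts (≥3 h, 70% confluence) incubated with compound alone (DMSO vehicle) for 24 h; MTT read at 540 nm after lysis in 0.1 M HCl/isopropanol, expressed as % of untreated control; means ± sem of ≥3 independent experiments.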

Data set [10] is described as follows: Cytoprotective activity against H2O2-induced cytotoxicity in mouse C2 cells assessed as cell viability at 1 uM after 24 hrs by MTT assay (reference value: 83.1 +/- 3.5%). It is filed as functional. Particulars: C2, 24 h, read-out: Activity.
Data set [11] can be described thus: Cytoprotective activity against curcumin-induced cytotoxicity in mouse C2 cells assessed as cell viability at 30 uM after 24 hrs by MTT assay (reference value: 83.8 +/- 0.4%). The data set is classed as functional. Particulars: C2, 24 h, read-out: Activity.
For data set [12], the system named is C2. Nature of the data set: Inhibition of H2O2-induced ERK phosphorylation in mouse C2 cells at 30 uM pre-incubated for 30 mins before H2O2 exposure for 15 mins by SDS-PAGE and immunoblotting method. It is filed as cell-based. Summed up: as §2
In data set [13] the test system is C2. Briefly: Inhibition of curcumin-induced JNK phosphorylation in mouse C2 cells at 30 uM pre-incubated for 30 mins before curcumin exposure for 2 hrs by SDS-PAGE and immunoblotting method.
Data set [14] concerns C2. Nature of the data set: Inhibition of curcumin-induced apoptosis in mouse C2 cells assessed as reduction in PARP cleavage at 30 uM pre-incubated for 30 mins before curcumin exposure for 4 hrs by SDS-PAGE and immunoblotting method. It is filed as functional, cell-based. The method in brief: as §1
Data set [15] is described as follows: Effect on PARP protein level in mouse C2 cells at 30 uM incubated for 30 mins by SDS-PAGE and immunoblotting method. It is filed as cell-based. The following applies: c2, 0.5 h.
The subject of data set [16] is C2. Briefly: Inhibition of H2O2-induced JNK phosphorylation in mouse C2 cells at 30 uM pre-incubated for 30 mins before H2O2 exposure for 15 mins by SDS-PAGE and immunoblotting method. The data set is classed as cell-based. The method in brief:
as §2

For data set [17], the system named is C2. Briefly: Inhibition of curcumin-induced JNK in mouse C2 cells assessed as reduction in c-Jun phosphorylation at 30 uM pre-incubated for 30 mins before curcumin exposure for 4 hrs by Western blotting method. It is filed as cell-based. The method in brief: (§4)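 After 30 min pre-incubation with compound and 4 h 50 µM curcumin, nuclear extracts prepared by subcellular fractionation (25 µg) immunoblotted for phospho-c-Jun, with total c-Jun as loading control; densitometry, means ± sem of ≥3 experiments, one-way ANOVA/Bonferroni.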

The nature of data set [18]: Cytotoxic activity against mouse C2 cells assessed as cell viability at 30 uM after 24 hrs by MTT assay (reference value: 100%). It is filed as cell-based. Particulars: read-out: Activity. Summed up:
as §3

The subject of data set [19] is C2. Nature of the data set: Inhibition of curcumin-induced ERK phosphorylation in mouse C2 cells at 30 uM pre-incubated for 30 mins before curcumin exposure for 15 mins by SDS-PAGE and immunoblotting method. The data set is classed as cell-based. Summed up:
(§5)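 Cells pre-treated 30 min with compound, then 50 µM curcumin for 15 min; whole-cell extracts (buffer G, 30 µg) immunoblotted for phospho-ERKs, actin loading control, ECL and densitometry; means ± sem of ≥3 experiments, one-way ANOVA/Bonferroni.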

In data set [20] the test system is C2. Briefly: Inhibition of curcumin-induced JNK in mouse C2 cells assessed as reduction in c-Jun phosphorylation at 15 uM pre-incubated for 30 mins before curcumin exposure for 4 hrs by Western blotting method. It is filed as cell-based. Summed up: as §4
Data set [21] can be described thus: Cytoprotective activity against curcumin-induced cytotoxicity in mouse C2 cells assessed as cell viability at 15 uM after 24 hrs by MTT assay (reference value: 83.8 +/- 0.4%). It is filed as functional. The following applies: C2, 24 h, read-out: Activity.
Data set [22] in a line: Effect on PARP protein level in mouse C2 cells at 15 uM incubated for 30 mins by SDS-PAGE and immunoblotting method. It is filed as cell-based. The following applies: c2, 0.5 h.
The subject of data set [23] is C2. Nature of the data set: Inhibition of curcumin-induced apoptosis in mouse C2 cells assessed as reduction in PARP cleavage at 15 uM pre-incubated for 30 mins before curcumin exposure for 4 hrs by SDS-PAGE and immunoblotting method. It is filed as functional, cell-based. Summed up:
as §1

Data set [24] concerns C2. Briefly: Inhibition of curcumin-induced JNK phosphorylation in mouse C2 cells at 15 uM pre-incubated for 30 mins before curcumin exposure for 2 hrs by SDS-PAGE and immunoblotting method.
In data set [25] the test system is C2. Nature of the data set: Inhibition of curcumin-induced ERK phosphorylation in mouse C2 cells at 15 uM pre-incubated for 30 mins before curcumin exposure for 15 mins by SDS-PAGE and immunoblotting method. The data set is classed as cell-based. The method in brief:
as §5

Data set [26] in a line: Cytotoxic activity against mouse C2 cells assessed as cell viability at 15 uM after 24 hrs by MTT assay (reference value: 100%). The data set is classed as cell-based. Particulars: read-out: Activity. Summed up: as §3

As a reminder, the IC50 is the concentration at which inhibition is half-maximal. In the case of `Oc1ccc(/C=C/c2cc(O)cc(O)c2)cc1` [RESVERATROL], the IC50 in [1] came to 96 µM.

What is called inhibition is the drop in the measured response relative to a control, in per cent. With `N#C/C(=C1/Nc2ccccc2S1)c1ccnc(NCCc2cccnc2)n1`, in the data set with C2 [2], the inhibition entry is “Active”. Also, in [3], the Activity entry is “Non-toxic”.

Consider `COc1cc(/C=C/C(=O)CC(=O)/C=C/c2ccc(O)c(OC)c2)ccc1O` [CURCUMIN], for which the viability at 50 µM in [4] turned out to be 53.6%. The inhibition came out at 55% in the data set on C2 [5] and 81% with C2 [7]. Further, the viability at 30 µM in data set [6] amounted to 93.1%. The viability at 15 µM in [8] came out at 90.2%. For the same compound, in [9], the viability at 24 h, 50 µM is 83.8%. Moreover, in [10], the viability at 1 µM is 85.5%.

For `CN1CC(O)(c2ccc(-c3ccccc3)cc2)Sc2ccccc21` (centres undefined), in data set [4], the viability at 50 µM is 97.6%. The viability at 30 µM in data set [11] and in data set [6] was 99.1% each time. For the same compound, the inhibition in the data set with C2 [12] was found to be 55%; in the data set on C2 [13], 50%; in the data set with C2 [16], 81%; in the data set on C2 [17], 40%; with C2 [19], 53%. Also, the inhibition result in the data set on C2 [14] is “Active”. Moreover, the Activity entry in data set [15] is “Non-toxic”. In addition, the viability at 15 µM in [8] is 87.1%. The IC50 in data set [1] came out at 271 µM. Besides, the viability at 1 µM in data set [10] was determined as 81.6%. Also, the viability at 24 h, 30 µM in data set [18] was determined as 99.5%.

Take `CN1CC(O)(c2ccc(-c3ccccc3)cc2)Oc2ccccc21` (centres undefined): the inhibition result in the data set on C2 [20], in the data set with C2 [23] and in the data set on C2 [24] was “inactive” in each case. Also, the viability at 50 µM in data set [4] is 71.6%. Besides, the figures for the inhibition with C2 [5], in the data set with C2 [7] and in the data set on C2 [25] were 55%, 81% and 79%, respectively. Also, the viability at 15 µM in data set [21] is 53.6%; in data set [8], 97.1%. The viability at 30 µM in data set [6] stood at 76.2%. In data set [22], the Activity result is given as “Non-toxic”. For the same compound, in data set [1], the 50% inhibitory concentration (IC50) was 119 µM. Besides, the viability at 1 µM in data set [10] came out at 84.6%. The viability at 24 h, 15 µM in [26] came out at 98.1%.

Consider `COc1ccc2[nH]cc(CCNC(C)=O)c2c1` [MELATONIN], for which the inhibition was found to be 57% in the data set with C2 [20], 50% in the data set with C2 [24] and 53% with C2 [25]. Moreover, the viability at 15 µM in data set [21] came out at 98.5%; in data set [8], 92.5%. Also, the viability at 24 h, 15 µM in data set [26] was 96.9%.
